Test results from ChEMBL document CHEMBL1177638, “Synthesis of pyrrolo[3,2-h]quinolinones with good photochemotherapeutic activity and no DNA damage” (Bioorg Med Chem, 2010).
pIC50: −log10 of the molar value. Calls of active or inactive are those of the source. The calls are words filed in the database; no cut-off is given here.

Experiments:
[1] = tested on: Jurkat; assay: Cell cycle arrest in human Jurkat cells assessed as accumulation in G1 phase at 1 uM irradiated with 25 J/cm'2 after 24 hrs by flow cytometry
[2] = tested on: Jurkat; assay: Induction of apoptosis in human Jurkat cells assessed as increase in mitochondrial ROS production at 2.5 uM after 6 hrs post-irradiation with 2.5 J/cm'2 by FACS analysis; type: functional
Summary of the method: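 Jurkat cells were collected 6 h after UV-A irradiation (2.5 J/cm²) with the compound and resuspended in HBSS with hydroethidine 2.5 µM or DCFDA 5 µM. They were incubated at 37 °C for 15 or 30 min. Flow cytometry used 488 nm excitation, with emission at 620 nm (HE) or 530 nm (DCF), acquiring ≥10,000 events. Values are means ± SD of three independent experiments.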

[3] = tested on: Jurkat; assay: Induction of apoptosis in human Jurkat cells assessed as increase in mitochondrial ROS production at 1 uM after 6 hrs post-irradiation with 2.5 J/cm'2 by FACS analysis; type: functional
Summary of the method: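 Jurkat cells were irradiated (2.5 J/cm²) with compound present and collected 6 h later. They were resuspended in HBSS with hydroethidine and DCFDA (2.5 and 5, respectively) and held at 37 °C for 15 or 30 min. Flow cytometry used 488 nm excitation, reading 620 nm for HE and 530 nm for DCF, with at least 10,000 events. Values are mean ± SD, three independent experiments.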

[4] = tested on: Jurkat; assay: Phototoxicity against human Jurkat cells irradiated with 2.5 J/cm'2 after 72 hrs by MTT assay; type: functional, cell-based; settings: light or radiation study
Summary of the method: (§1)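 Cells were seeded at 8 × 10³ and preincubated 18 h at 37 °C, 5% CO₂. Jurkat and K-562 grew in RPMI-1640, MCF-7 and NCTC-2544 in DMEM, and LoVo in Ham's F12, all with 10% FBS plus penicillin and streptomycin. Compounds in DMSO were diluted in HBSS, pH 7.2 (range 20–0.31; DMSO ≤1%) and applied 30 min at 37 °C. Wells were then UV-A irradiated (365 nm; 2.5 or 3.75 J/cm²), medium was replaced, and MTT was read after 72 h.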

[5] = tested on: Jurkat; assay: Induction of apoptosis in human Jurkat cells assessed as induction of loss of membrane potential at 2.5 uM after 2 hrs post-irradiation with 20 J/cm'2 by flow cytometry; type: functional
Summary of the method: (§2)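 JC-1 probe at 1 µg/mL in HBSS was added to Jurkat cells spun down 2 or 4 h after UV-A irradiation with the compound. Green (FL1) and orange (FL2) fluorescence were read by flow cytometry, ≥10,000 events per sample. Values are means ± SD of at least three independent experiments.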

[6] = tested on: Jurkat; assay: Induction of apoptosis in human Jurkat cells assessed as lysosomal dysfunction at 1 uM after 2 hrs post-irradiation with 2.5 J/cm'2 using acridine orange dye by flow cytometry; type: functional
Summary of the method: (§3)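 Jurkat cells were irradiated (2.5 J/cm²) with compound present and collected at 2 and 4 h. They were resuspended in RPMI-1640 containing acridine orange, and the percentage of red-fluorescent cells (intact lysosomes) was scored by flow cytometry. Values are mean ± SD of at least three independent experiments.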

[7] = tested on: Nucleic Acid; assay: Binding affinity to UV irradiated pBR322 assessed as strand break by electrophoresis; type: nucleic-acid assay; settings: Escherichia coli
Summary of the method: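 Plasmid irradiated with the compound. Aliquots were then incubated at 37 °C with Fpg or Endo III. Bands were quantified densitometrically and supercoiled (Form I) and open circular (Form II) fractions were calculated.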

[8] = tested on: MCF7; assay: Phototoxicity against human MCF7 cells irradiated with 3.75 J/cm'2 after 72 hrs by MTT assay; type: functional, cell-based; settings: MCF7, light or radiation study
Summary of the method: as §1

[9] = Photodamaging activity to bovine serum albumin irradiated with 2.5 J/cm'2 UV light assessed as increase in carbonyl content; type: physicochemical; settings: cattle
Summary of the method: (§4)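 BSA or RNase A at 2 mg/mL in phosphate buffer was irradiated with the compound in a quartz cuvette for various times. Carbonyl content was measured spectrophotometrically after 2,4-dinitrophenylhydrazine derivatization.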

[10] = tested on: Nucleic Acid; assay: Binding affinity to salmon testes DNA assessed as intercalation by linear dichroism experiment; type: nucleic-acid assay; settings: Salmonidae
Summary of the method: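 Salmon testes DNA was mixed with compound at [Drug]/[DNA] ratios of 0, 0.02 and 0.04 in 10 mM phosphate buffer, pH 7.2. Samples were oriented in a rotating cylindrical flow cuvette (0.14 cm path, 800 rpm), and linear dichroism spectra were recorded over roughly 250–450 nm.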

[11] = tested on: LoVo; assay: Phototoxicity against human LoVo cells irradiated with 2.5 J/cm'2 after 72 hrs by MTT assay; type: functional, cell-based; settings: light or radiation study
Summary of the method: as §1

[12] = tested on: Jurkat; assay: Induction of apoptosis in human Jurkat cells assessed as lysosomal dysfunction at 1 uM after 4 hrs post-irradiation with 2.5 J/cm'2 using acridine orange dye by flow cytometry; type: functional
Summary of the method: as §3

[13] = tested on: Jurkat; assay: Cell cycle arrest in human Jurkat cells assessed as accumulation in S phase at 1 uM irradiated with 20 J/cm'2 after 24 hrs by flow cytometry; type: functional
Summary of the method: (§5)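 Exponentially growing Jurkat cells (5 × 10⁵) were irradiated with compound present. Drug was removed, and cells were kept 24 h in RPMI-1640, fixed in ice-cold 70% ethanol, and treated overnight with RNAse (10 KU/mL) in PBS. Cells were stained with propidium iodide and run on a flow cytometer, with DNA content reported as the fraction of cells in each cycle phase.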

[14] = tested on: Jurkat; assay: Cell cycle arrest in human Jurkat cells assessed as accumulation in subG1 phase at 1 uM irradiated with 20 J/cm'2 after 24 hrs by flow cytometry; type: functional
Summary of the method: as §5

[15] = Phototoxicity against human sNCTC-2544 cells irradiated with 3.75 J/cm'2 after 72 hrs by MTT assay; type: functional, cell-based; settings: NCTC-2544, light or radiation study
Summary of the method: as §1

[16] = Photodamaging activity to ribonuclease irradiated with 2.5 J/cm'2 UV light assessed as increase in carbonyl content; type: physicochemical
Summary of the method: as §4

[17] = tested on: K562; assay: Phototoxicity against human K562 cells irradiated with 3.75 J/cm'2 after 72 hrs by MTT assay; type: functional, cell-based; settings: K562, light or radiation study
Summary of the method: as §1

[18] = Phototoxicity against human sNCTC-2544 cells irradiated with 2.5 J/cm'2 after 72 hrs by MTT assay; type: functional, cell-based; settings: NCTC-2544, light or radiation study
Summary of the method: as §1

[19] = tested on: MCF7; assay: Phototoxicity against human MCF7 cells irradiated with 2.5 J/cm'2 after 72 hrs by MTT assay; type: functional, cell-based; settings: MCF7, light or radiation study
Summary of the method: as §1

[20] = tested on: Jurkat; assay: Induction of apoptosis in human Jurkat cells assessed as induction of loss of membrane potential at 2.5 uM after 2 hrs post-irradiation with 20 J/cm'2 using JC1 staining by FACS; type: functional
Summary of the method: as §2

[21] = tested on: Jurkat; assay: Induction of apoptosis in human Jurkat cells assessed as induction of loss of membrane potential at 2.5 uM after 4 hrs post-irradiation with 20 J/cm'2 by flow cytometry; type: functional
Summary of the method: as §2

[22] = tested on: Jurkat; assay: Induction of apoptosis in human Jurkat cells assessed as lysosomal dysfunction at 2.5 uM after 2 hrs post-irradiation with 2.5 J/cm'2 using acridine orange dye by flow cytometry; type: functional
Summary of the method: (§6)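 Jurkat cells were irradiated (2.5 J/cm² UV-A) with the compound and collected 2 or 4 h later. They were resuspended in RPMI-1640 containing acridine orange 1 µM. Intact-lysosome cells were scored by red fluorescence on flow cytometry. Values are means ± SD of at least three independent experiments.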

[23] = tested on: Jurkat; assay: Induction of apoptosis in human Jurkat cells assessed as induction of loss of membrane potential at 2.5 uM after 4 hrs post irradiation with 20 J/cm'2 using JC1 staining by FACS; type: functional
Summary of the method: as §2

[24] = tested on: LoVo; assay: Phototoxicity against human LoVo cells irradiated with 3.75 J/cm'2 after 72 hrs by MTT assay; type: functional, cell-based; settings: light or radiation study
Summary of the method: as §1

[25] = tested on: Jurkat; assay: Induction of apoptosis in human Jurkat cells assessed as lysosomal dysfunction at 2.5 uM after 4 hrs post-irradiation with 2.5 J/cm'2 using acridine orange dye by flow cytometry; type: functional
Summary of the method: as §6

[26] = tested on: Jurkat; assay: Induction of lipid peroxidation in human Jurkat cells irradiated with 2.5 J/cm'2 assessed as increase in malondialdehyde production after 24 hrs by TBARS assay relative to untreated control; type: functional, cell-based
Summary of the method: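 Jurkat cells (500,000) were irradiated (2.5 J/cm²) with compound present and incubated 24 h. Supernatant was kept with BHT, and cells were lysed in 1% SDS, with protein measured by the Peterson method. Malondialdehyde was measured by thiobarbituric acid reaction (fluorescence, 553 nm) against a 1,1,3,3-tetraethoxypropane standard curve. Results are given as nmol TBARS normalized to protein.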

[27] = tested on: Jurkat; assay: Cell cycle arrest in human Jurkat cells assessed as accumulation in G2/M phase at 1 uM irradiated with 25 J/cm'2 after 24 hrs by flow cytometry
[28] = tested on: K562; assay: Phototoxicity against human K562 cells irradiated with 2.5 J/cm'2 after 72 hrs by MTT assay; type: functional, cell-based; settings: K562, light or radiation study
Summary of the method: as §1

In the case of `O=c1ccc2ccc3occc3c2o1` [ANGELICIN], the Activity [1] was 12.3%, the Activity [2] was 15.82% and the Activity [3] was “Active”. It also gave a pIC50 [4] of 6.00, an Activity [5] of 1.08% and an Activity [6] of 9.82%. The Activity [7] was “Active”, the pIC50 [8] was 5.82 and the Activity [9] was “Active”. For the same compound, the Activity [10] was “Active”, the pIC50 [11] was 5.44 and the Activity [12] was 6.63%. For the same compound, the Activity [13] was 46.7%, the Activity [14] was 30.8% and the pIC50 [15] was 6.05. For the same compound, the Activity [16] was “Active”, the pIC50 [17] was 6.00 and the pIC50 [18] was 5.38. For the same compound, the pIC50 [19] was 5.36, the Activity [20] was 98.92% and the Activity [21] was 41.2%. The Activity [22] was 15.03%, the Activity [23] was 58.8% and the pIC50 [24] was 5.82. For the same compound, the Activity [25] was 50.85%, the Activity [26] was “Dose-dependent effect” and the Activity [27] was 10.2%. For the same compound, the pIC50 [28] was 5.92.
